The values below come from ChEMBL document CHEMBL1138784, “Rational design, synthesis, and biological evaluation of bis(pyrimido[5,6,1-de]acridines) and bis(pyrazolo[3,4,5-kl]acridine-5-carboxamides) as new anticancer agents” (J Med Chem, 2004).

In one assay the test system is HT-29. Kind of assay: Cytotoxicity is determined as the concentration required to inhibit the growth of human colon adenocarcinoma (HT-29) cell line. Type of assay: functional, cell-based.
The subject of assay [1] is Nucleic Acid. Kind of assay: Binding site preference is determined as the ratio of Poly (dA-dT)2 to Poly (dG-dC)2. In kind it is nucleic-acid assay. A digest of the protocol:
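Ethidium displacement fluorometry at pH 7.0 (10 mM Na2HPO4, 10 mM NaH2PO4, 1 mM EDTA) with 1.26 μM ethidium bromide and 1 μM [poly(dA-dT)]2 or [poly(dG-dC)]2, 20 °C. Ex 546 nm, em 595 nm, drug added serially from a DMSO stock. Preference taken from the [AT]/[GC] ratio of C50 values, counted significant only below 0.7 or above 1.3.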

Assay [2] relates to Nucleic Acid. Description: Binding site preference is determined as the ratio of AT to GC.
Assay [3] in a line: Cytotoxicity against human MKN45 cancer cell line was determined after 1 hr. In kind it is cell-based. Conditions: Cancer cell lines. Summed up:
(§1)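 MTT colorimetric assay. Cells seeded by growth characteristics and preincubated 24 h, then exposed to drug for 1 h or 144 h at 37 °C, 5% CO2. H460M, MKN45 and PC-3 were grown in RPMI 1640 with 10% FCS. HCT116 was grown in D-MEM with 10% FBS and 2 mM glutamine.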

A short description of assay [4]: Cytotoxicity against human H460M cancer cell line was determined after 1 hr. Conditions: Cancer cell lines. Type of assay: cell-based. Summed up: as §1
Assay [5] in a line: Cytotoxicity against human HCT116 cancer cell line was determined after 1 hr. In kind it is cell-based. Conditions: HCT-116, 1 h. Summed up: as §1
Another assay deals with MKN-45. Description: Cytotoxicity against human MKN45 cancer cell line was determined after 144 hr. Conditions: MKN-45, 144 h. In kind it is functional, cell-based. A digest of the protocol: as §1
Another assay deals with LoVo. Kind of assay: Cytotoxicity against human LoVo cancer cell line was determined after 144 hr. In kind it is functional, cell-based. Summed up: (§2)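 MTT assay on doxorubicin-sensitive LoVo and resistant LoVo/Dx cells, 24 h preincubation, then 1 h or 144 h drug exposure at 37 °C, 5% CO2. IC50 in nM. Resistance index is IC50 on LoVo/Dx divided by IC50 on LoVo.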
The nature of assay [6]: Cytotoxicity against human LoVo cancer cell line was determined after 1 hr. Type of assay: cell-based. Summed up: as §2
A further assay deals with PC-3. Kind of assay: Cytotoxicity against human PC3 cancer cell line was determined after 144 hr. In kind it is functional, cell-based. Conditions: PC-3, 144 h. Summed up: as §1
The nature of assay [7]: Cytotoxicity against human H460M cancer cell line was determined after 144 hr. Conditions: Cancer cell lines. Type of assay: functional, cell-based. A digest of the protocol:
as §1

Assay [8] is described as follows: Cytotoxicity against human PC3 cancer cell line was determined after 1 hr. In kind it is cell-based. Conditions: Cancer cell lines. A digest of the protocol:
as §1

Another assay concerns HCT-116. Description: Cytotoxicity against human HCT116 cancer cell line was determined after 144 hr. Type of assay: functional, cell-based. Conditions: HCT-116, 144 h. Summed up:
as §1

Consider `CN(C)CCN1Nc2c3ccccc3nc3c(C(=O)NCCN(C)CCNC(=O)c4ccc5c6c(c7ccccc7nc46)NN5CCN(C)C)ccc1c23`, for which the IC50 with HT-29 was determined as 360 nM. Also, the Binding site preference with Nucleic Acid [1] came out at 4.3.

As to `COc1ccc2c(c1)c(=O)c1c(NCCN(C)C)ccc3c(=O)n(CCN(C)C)c(=O)n2c31`, the Binding site preference in the assay with Nucleic Acid [2] turned out to be 0.22.

For `CN(C)CCn1c(=O)c2ccc(NCCN(C)CCN(C)CCNc3ccc4c(=O)n(CCN(C)C)c(=O)n5c6ccccc6c(=O)c3c45)c3c(=O)c4ccccc4n(c1=O)c23`, the IC50 in the assay with HT-29 was found to be 390 nM. Further, in the assay with Nucleic Acid [1], the Binding site preference is 84.

With `CN(C)CCn1c(=O)c2ccc(NCCCNc3ccc4c(=O)n(CCN(C)C)c(=O)n5c6ccccc6c(=O)c3c45)c3c(=O)c4ccccc4n(c1=O)c23`, half-maximal inhibition in the assay on HT-29 (IC50) was put at 390 nM. Besides, in the assay with Nucleic Acid [1], the Binding site preference was determined as 8.9.

For the molecule `COc1ccc2c(c1)c(=O)c1c(NCCN(C)CCNc3ccc4c(=O)n(CCN(C)C)c(=O)n5c6ccc(OC)cc6c(=O)c3c45)ccc3c(=O)n(CCN(C)C)c(=O)n2c31`, half-maximal inhibition in the assay on HT-29 (IC50) required 720 nM.

The molecule `CN(C)CCn1c(=O)c2ccc(NCCCCCCCCNc3ccc4c(=O)n(CCN(C)C)c(=O)n5c6ccccc6c(=O)c3c45)c3c(=O)c4ccccc4n(c1=O)c23` showed an IC50 in the assay with HT-29 of 360 nM. Moreover, in the assay with Nucleic Acid [1], the Binding site preference was determined as 41.

As for `CN(C)CCNc1ccc2c(=O)n(CCN(C)C)c(=O)n3c4ccc([N+](=O)[O-])cc4c(=O)c1c23`, the Binding site preference with Nucleic Acid [2] is 0.12.

In the assay on HT-29, `COc1ccc2nc3c(C(=O)NCCCN(C)CCCNC(=O)c4ccc(NCCN(C)C)c5c(O)c6cc(OC)ccc6nc45)ccc(NCCN(C)C)c3c(O)c2c1` displayed an IC50 of 2 nM. In the assay on Nucleic Acid [1], the Binding site preference was 2.5.

The molecule `CN(C)CCNC(=O)c1ccc(NCCCN(C)CCCNc2ccc(C(=O)NCCN(C)C)c3nc4ccc(O)cc4c(O)c23)c2c(O)c3cc(O)ccc3nc12` gave an IC50 in the assay with HT-29 of 6900 nM. In addition, the Binding site preference in the assay on Nucleic Acid [1] was 1.8.

`COc1cc2c(=O)c3c(NCCCN(C)CCCNc4ccc5c(=O)n(CCN(C)C)c(=O)n6c7cc(OC)c(OC)cc7c(=O)c4c56)ccc4c(=O)n(CCN(C)C)c(=O)n(c2cc1OC)c43` had a 50% inhibitory concentration (IC50) in the assay on HT-29 of 250 nM. For the same molecule, in the assay on Nucleic Acid [1], the Binding site preference was determined as 4.6.

As for `CN(C)CCn1c(=O)c2ccc(NCCCCCCNc3ccc4c(=O)n(CCN(C)C)c(=O)n5c6ccccc6c(=O)c3c45)c3c(=O)c4ccccc4n(c1=O)c23`, it took 43 nM to reach half-maximal inhibition in the assay with HT-29 (IC50). The Binding site preference with Nucleic Acid [1] was found to be 30.

Take `CN(C)CCN1Nc2c3cc(O)ccc3nc3c(C(=O)NCCCN(C)CCCNC(=O)c4ccc5c6c(c7cc(O)ccc7nc46)NN5CCN(C)C)ccc1c23`: the IC50 in the assay on HT-29 was determined as 780 nM. The Binding site preference in the assay on Nucleic Acid [1] was 1.3.

Regarding `CN(C)CCNc1ccc2c(=O)n(CCN(C)C)c(=O)n3c4ccccc4c(=O)c1c23`, the Binding site preference in the assay with Nucleic Acid [2] turned out to be 0.57.

With `CN(C)CCNc1ccc(C(=O)NCCCN(C)CCCNC(=O)c2ccc(NCCN(C)C)c3c(O)c4cc(O)ccc4nc23)c2nc3ccc(O)cc3c(O)c12`, the IC50 in the assay with HT-29 was found to be 800 nM. The Binding site preference with Nucleic Acid [1] was determined as 1.6.

With `CN(C)CCNC(=O)c1ccc2c3c(c4cc(O)ccc4nc13)NN2CCN(C)C`, the Binding site preference in the assay on Nucleic Acid [1] stood at 5.1.

With `CN(C)CCN1Nc2c3cc(O)ccc3nc3c(C(=O)NCCN(C)CCNC(=O)c4ccc5c6c(c7cc(O)ccc7nc46)NN5CCN(C)C)ccc1c23`, the IC50 in the assay with HT-29 was over 10000 nM. Further, the Binding site preference with Nucleic Acid [1] was 2.8.

`CN(C)CCNC(=O)c1ccc(NCCCN(C)CCCNc2ccc(C(=O)NCCN(C)C)c3nc4ccc([N+](=O)[O-])cc4c(O)c23)c2c(O)c3cc([N+](=O)[O-])ccc3nc12` came in with an IC50 in the assay with HT-29 of under 0.1 nM.

Regarding `CN(C)CCNc1ccc2c(=O)n(CCN(C)C)c(=O)n3c4ccc(O)cc4c(=O)c1c23`, in the assay with Nucleic Acid [2], the Binding site preference was found to be 0.25.

Regarding `CN(C)CCNC(=O)c1ccc2c3c(c4ccccc4nc13)NN2CCN(C)C`, the Binding site preference in the assay with Nucleic Acid [1] is 3.4.

With `COc1ccc2c(c1)-c1nn(CCN(C)C)c3ccc(C(=O)NCCN(C)C)c(c13)N2`, the Binding site preference in the assay on Nucleic Acid [1] was found to be 1.6.

Molecule `COc1ccc2c(c1)-c1nn(CCN(C)C)c3ccc(C(=O)NCCN(C)CCNC(=O)c4ccc5c6c(c7cc(OC)ccc7nc46)NN5CCN(C)C)c(c13)N2` had an IC50 with HT-29 of 150 nM. Moreover, the Binding site preference in the assay on Nucleic Acid [1] was found to be 2.8.

In the assay with HT-29, `CN(C)CCNC(=O)c1ccc(NCCCN(C)CCCNc2ccc(C(=O)NCCN(C)C)c3nc4ccccc4c(O)c23)c2c(O)c3ccccc3nc12` came in with an IC50 of 0.43 nM.

As for `CN(C)CCn1c(=O)c2ccc(NCCN(C)CCNc3ccc4c(=O)n(CCN(C)C)c(=O)n5c6ccccc6c(=O)c3c45)c3c(=O)c4ccccc4n(c1=O)c23`, the IC50 in the assay with HT-29 is 110 nM. In addition, in the assay on Nucleic Acid [1], the Binding site preference came to 4.3.

As to `O=C1c2c(O)ccc(O)c2C(=O)c2c(NCCNCCO)ccc(NCCNCCO)c21` [MITOXANTRONE], the IC50 in [3] is 6.8 nM; in [4] it was 0.85 nM; in [5], 110 nM; in the assay with MKN-45 it was 12 nM; with LoVo, 3.3 nM; in assay [6] it was 12 nM. Further, the IC50 with PC-3 is 7 nM; in assay [7], 0.75 nM; in assay [8], 75 nM; in the assay with HCT-116, 5.8 nM.

On to `CN(C)CCNc1ccc(C(=O)NCCCN(C)CCCNC(=O)c2ccc(NCCN(C)C)c3c(=O)c4ccccc4[nH]c23)c2[nH]c3ccccc3c(=O)c12`, for which the IC50 with HT-29 was 57 nM. The Binding site preference with Nucleic Acid [1] worked out at 10.

As for `CN(C)CCn1c(=O)c2ccc(NCCCCCCCCCCCCNc3ccc4c(=O)n(CCN(C)C)c(=O)n5c6ccccc6c(=O)c3c45)c3c(=O)c4ccccc4n(c1=O)c23`, the IC50 in the assay with HT-29 stood at 3500 nM. Also, the Binding site preference in the assay on Nucleic Acid [1] was determined as 12.

Turning to `COc1cc2c(=O)c3c(NCCN(C)C)ccc4c(=O)n(CCN(C)C)c(=O)n(c2cc1OC)c43`, in the assay with Nucleic Acid [2], the Binding site preference came out at 0.12.

For `CN(C)CCn1c(=O)c2ccc(NCCN(C)CCNc3ccc4c(=O)n(CCN(C)C)c(=O)n5c6ccc(O)cc6c(=O)c3c45)c3c(=O)c4cc(O)ccc4n(c1=O)c23`, in the assay on HT-29, the IC50 came to 390 nM. In addition, in the assay on Nucleic Acid [1], the Binding site preference is 9.1.

`COc1ccc2nc3c(C(=O)NCCN(C)C)ccc(NCCCN(C)CCCNc4ccc(C(=O)NCCN(C)C)c5nc6ccc(OC)cc6c(O)c45)c3c(O)c2c1`: the IC50 in the assay on HT-29 amounted to 39 nM. Besides, the Binding site preference in the assay on Nucleic Acid [1] turned out to be 1.9.

What is called IC50 is the concentration needed to halve the response being measured. Low readings indicate greater potency, high ones weaker potency.
